Laboratory results: ChEMBL document CHEMBL1770134, “Synthesis and in vitro activity of novel 1,2,4-triazolo[4,3-a]pyrimidine oxazolidinone antibacterial agents” (Bioorg Med Chem Lett, 2011)
≈ marks a conversion by molar mass, not a printed value.

Key:
[1] = tested on: Escherichia coli; assay: Antibacterial activity against Escherichia coli ATCC 25922; type: functional
[2] = tested on: Staphylococcus epidermidis; assay: Antibacterial activity Staphylococcus epidermidis ATCC 12228; type: functional
[3] = tested on: Enterococcus faecalis; assay: Antibacterial activity against Enterococcus faecalis ATCC 29212; type: functional
[4] = tested on: Staphylococcus aureus; assay: Antibacterial activity against Staphylococcus aureus ATCC 25923; type: functional
[5] = tested on: Staphylococcus aureus; assay: Antibacterial activity against methicillin-resistant Staphylococcus aureus ATCC 43300; type: functional
Method in brief: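 MIC determined following CLSI guideline M07-A8 (2009) for dilution susceptibility testing of aerobically growing bacteria.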

[6] = tested on: Liver; assay: Metabolic stability in human liver microsomes assessed per gram of liver; type: ADME, Microsome
[7] = target: T1, CYP1A2 (Homo sapiens, UniProt P05177); assay: Inhibition of CYP1A2 at 10 uM; type: ADME
T1 sequence (P05177 whole entry): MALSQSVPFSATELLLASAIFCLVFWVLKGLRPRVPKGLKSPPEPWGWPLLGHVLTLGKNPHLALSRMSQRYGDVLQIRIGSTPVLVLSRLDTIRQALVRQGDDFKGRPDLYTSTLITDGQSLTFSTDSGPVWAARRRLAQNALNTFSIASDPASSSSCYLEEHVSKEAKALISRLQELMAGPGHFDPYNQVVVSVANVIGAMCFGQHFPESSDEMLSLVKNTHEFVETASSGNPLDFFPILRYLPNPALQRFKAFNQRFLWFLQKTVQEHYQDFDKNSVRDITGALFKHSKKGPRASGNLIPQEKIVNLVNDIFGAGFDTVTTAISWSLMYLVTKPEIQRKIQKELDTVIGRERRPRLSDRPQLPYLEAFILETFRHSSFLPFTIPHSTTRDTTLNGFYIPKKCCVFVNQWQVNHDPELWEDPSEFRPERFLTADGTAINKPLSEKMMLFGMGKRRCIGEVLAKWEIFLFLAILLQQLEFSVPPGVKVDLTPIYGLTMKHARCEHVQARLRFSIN
Method in brief: (§1)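 Recombinant CYP isoforms each incubated with its own fluorogenic substrate, which is turned into a fluorescent product; fluorescence read on a plate reader. Inhibition taken as concentration-dependent reduction of that fluorescence, with standard inhibitors, buffers and stop reagents from a commercial kit.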

[8] = tested on: Staphylococcus epidermidis; assay: Ratio of MIC for Linezolid to compound for Staphylococcus epidermidis ATCC 12228; type: functional
[9] = target: CYP3A4 (Homo sapiens, UniProt P08684); assay: Inhibition of CYP3A4 at 10 uM; type: ADME; method in brief: as §1
[10] = tested on: Staphylococcus aureus; assay: Ratio of MIC for Linezolid to compound for Staphylococcus aureus ATCC 25923; type: functional
[11] = tested on: Enterococcus faecalis; assay: Ratio of MIC for Linezolid to compound for Enterococcus faecalis ATCC 29212; type: functional
[12] = target: CYP2C9 (Homo sapiens, UniProt P11712); assay: Inhibition of CYP2C9 at 10 uM; type: ADME; method in brief: as §1
[13] = target: CYP2C19 (Homo sapiens, UniProt P33261); assay: Inhibition of CYP2C19 at 10 uM; type: ADME; method in brief: as §1
[14] = target: CYP2D6 (Homo sapiens, UniProt P10635); assay: Inhibition of CYP2D6 at 10 uM; type: ADME; method in brief: as §1
Sequence of CYP2D6 (P10635 whole entry): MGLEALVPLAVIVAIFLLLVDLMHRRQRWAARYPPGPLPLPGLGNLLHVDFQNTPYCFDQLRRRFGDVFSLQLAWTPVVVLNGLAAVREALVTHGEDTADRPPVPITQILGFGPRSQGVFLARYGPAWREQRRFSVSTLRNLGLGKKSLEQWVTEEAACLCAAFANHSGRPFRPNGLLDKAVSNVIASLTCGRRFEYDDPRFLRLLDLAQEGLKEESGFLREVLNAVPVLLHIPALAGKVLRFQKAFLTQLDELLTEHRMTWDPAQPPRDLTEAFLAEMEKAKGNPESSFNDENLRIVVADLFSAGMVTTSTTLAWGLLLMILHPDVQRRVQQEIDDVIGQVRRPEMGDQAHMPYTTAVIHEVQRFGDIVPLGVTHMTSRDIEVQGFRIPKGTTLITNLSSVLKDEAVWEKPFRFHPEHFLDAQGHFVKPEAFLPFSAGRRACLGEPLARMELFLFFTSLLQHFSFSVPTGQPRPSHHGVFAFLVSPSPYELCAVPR

Sequence of CYP2C19 (P33261 whole entry): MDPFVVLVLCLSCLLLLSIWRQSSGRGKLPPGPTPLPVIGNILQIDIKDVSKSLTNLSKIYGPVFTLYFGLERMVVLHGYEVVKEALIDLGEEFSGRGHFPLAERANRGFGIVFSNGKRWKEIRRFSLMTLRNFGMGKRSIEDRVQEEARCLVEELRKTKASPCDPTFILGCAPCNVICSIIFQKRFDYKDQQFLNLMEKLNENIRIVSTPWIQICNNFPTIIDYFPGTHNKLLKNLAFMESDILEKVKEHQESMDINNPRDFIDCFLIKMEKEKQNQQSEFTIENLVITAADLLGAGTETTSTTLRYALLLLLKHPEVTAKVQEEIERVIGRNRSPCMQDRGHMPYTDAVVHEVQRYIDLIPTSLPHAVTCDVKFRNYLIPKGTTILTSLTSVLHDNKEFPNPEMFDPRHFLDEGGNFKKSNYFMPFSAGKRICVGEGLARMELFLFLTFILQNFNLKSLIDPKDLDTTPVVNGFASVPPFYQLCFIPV
Sequence of CYP3A4 (P08684 whole entry): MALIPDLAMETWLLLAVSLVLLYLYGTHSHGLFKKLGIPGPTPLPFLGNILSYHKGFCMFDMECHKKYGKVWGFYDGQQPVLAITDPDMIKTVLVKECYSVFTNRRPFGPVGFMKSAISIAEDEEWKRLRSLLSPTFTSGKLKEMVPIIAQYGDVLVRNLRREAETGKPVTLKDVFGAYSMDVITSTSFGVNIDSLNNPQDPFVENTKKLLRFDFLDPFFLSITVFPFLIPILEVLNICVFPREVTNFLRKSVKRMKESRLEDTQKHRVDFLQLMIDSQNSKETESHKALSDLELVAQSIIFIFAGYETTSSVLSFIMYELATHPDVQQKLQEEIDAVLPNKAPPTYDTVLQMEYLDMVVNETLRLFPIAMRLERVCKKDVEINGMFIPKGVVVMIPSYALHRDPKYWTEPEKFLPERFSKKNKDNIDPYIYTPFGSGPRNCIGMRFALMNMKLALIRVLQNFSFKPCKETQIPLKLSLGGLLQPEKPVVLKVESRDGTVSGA
Sequence of CYP2C9 (P11712 whole entry): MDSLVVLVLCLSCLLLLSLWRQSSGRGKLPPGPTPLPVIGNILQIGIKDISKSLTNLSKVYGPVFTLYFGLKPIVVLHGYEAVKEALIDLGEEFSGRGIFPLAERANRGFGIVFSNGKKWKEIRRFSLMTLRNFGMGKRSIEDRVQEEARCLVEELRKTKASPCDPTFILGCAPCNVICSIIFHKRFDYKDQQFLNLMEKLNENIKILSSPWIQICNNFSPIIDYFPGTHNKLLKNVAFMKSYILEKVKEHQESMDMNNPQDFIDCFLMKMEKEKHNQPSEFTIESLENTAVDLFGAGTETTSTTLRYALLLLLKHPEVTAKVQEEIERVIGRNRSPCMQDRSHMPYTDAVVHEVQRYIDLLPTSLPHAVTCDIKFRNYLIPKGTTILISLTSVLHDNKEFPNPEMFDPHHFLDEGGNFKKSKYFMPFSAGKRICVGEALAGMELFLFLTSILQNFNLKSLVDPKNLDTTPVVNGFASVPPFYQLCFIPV

CC(=O)NC[C@H]1CN(c2ccc(N3CCOCC3)c(F)c2)C(=O)O1 [LINEZOLID]
MIC [1]: > 16 µg/mL | MIC [2]: 1 µg/mL (≈ 2.96 µM)

CCCCNC(=O)NC[C@H]1CN(c2ccc(-c3nnc4ncccn34)cc2)C(=O)O1
MIC [3]: > 16 µg/mL | MIC [1]: > 16 µg/mL | MIC [2]: > 16 µg/mL | MIC [4]: > 16 µg/mL | MIC [5]: > 16 µg/mL

O=C(CCl)NC[C@H]1CN(c2ccc(-c3nnc4ncccn34)cc2)C(=O)O1
MIC [3]: 16 µg/mL (≈ 41.4 µM) | MIC [1]: > 16 µg/mL | MIC [2]: 4 µg/mL (≈ 10.3 µM) | MIC [4]: 4 µg/mL (≈ 10.3 µM) | MIC [5]: 4 µg/mL (≈ 10.3 µM)

CC(=S)NC[C@H]1CN(c2ccc(-c3nnc4ncccn34)cc2)C(=O)O1
MIC [3]: 1 µg/mL (≈ 2.71 µM) | Stability [6]: 0.3 mL/min/g | MIC [1]: > 16 µg/mL | inhibition at 10 µM [7]: 0% | Ratio [8]: 2 | MIC [2]: 0.5 µg/mL (≈ 1.36 µM) | inhibition at 10 µM [9]: 28% | Ratio [10]: 2 | Ratio [11]: 2 | inhibition at 10 µM [12]: 15% | inhibition at 10 µM [13]: 30% | MIC [4]: 1 µg/mL (≈ 2.71 µM) | MIC [5]: 0.5 µg/mL (≈ 1.36 µM) | inhibition at 10 µM [14]: 13%

CC(=O)NC[C@H]1CN(c2ccc(-c3nnc4ncccn34)cc2)C(=O)O1
MIC [3]: 16 µg/mL (≈ 45.4 µM) | MIC [1]: > 16 µg/mL | MIC [2]: 8 µg/mL (≈ 22.7 µM) | MIC [4]: 16 µg/mL (≈ 45.4 µM) | MIC [5]: 16 µg/mL (≈ 45.4 µM)

O=C(NC[C@H]1CN(c2ccc(-c3nnc4ncccn34)cc2)C(=O)O1)C1CC1
MIC [3]: 16 µg/mL (≈ 42.3 µM) | MIC [1]: > 16 µg/mL | MIC [2]: 8 µg/mL (≈ 21.1 µM) | MIC [4]: 16 µg/mL (≈ 42.3 µM) | MIC [5]: 8 µg/mL (≈ 21.1 µM)

O=C(NC[C@H]1CN(c2ccc(-c3nnc4ncccn34)cc2)C(=O)O1)C1CCC1
MIC [3]: > 16 µg/mL | MIC [1]: > 16 µg/mL | MIC [2]: 16 µg/mL (≈ 40.8 µM) | MIC [4]: > 16 µg/mL | MIC [5]: 16 µg/mL (≈ 40.8 µM)

CCCC(=O)NC[C@H]1CN(c2ccc(-c3nnc4ncccn34)cc2)C(=O)O1
MIC [3]: > 16 µg/mL | MIC [1]: > 16 µg/mL | MIC [2]: 16 µg/mL (≈ 42.1 µM) | MIC [4]: > 16 µg/mL | MIC [5]: 16 µg/mL (≈ 42.1 µM)

CCOC(=O)NC[C@H]1CN(c2ccc(-c3nnc4ncccn34)cc2)C(=O)O1
MIC [3]: > 16 µg/mL | MIC [1]: > 16 µg/mL | MIC [2]: > 16 µg/mL | MIC [4]: 16 µg/mL (≈ 41.8 µM) | MIC [5]: 16 µg/mL (≈ 41.8 µM)

CC(C)NC(=O)NC[C@H]1CN(c2ccc(-c3nnc4ncccn34)cc2)C(=O)O1
MIC [3]: > 16 µg/mL | MIC [1]: > 16 µg/mL | MIC [2]: > 16 µg/mL | MIC [4]: > 16 µg/mL | MIC [5]: > 16 µg/mL

CC(C)NC(=S)NC[C@H]1CN(c2ccc(-c3nnc4ncccn34)cc2)C(=O)O1
MIC [3]: > 16 µg/mL | MIC [1]: > 16 µg/mL | MIC [2]: 16 µg/mL (≈ 38.9 µM) | MIC [4]: 16 µg/mL (≈ 38.9 µM) | MIC [5]: 16 µg/mL (≈ 38.9 µM)

CCCCNC(=S)NC[C@H]1CN(c2ccc(-c3nnc4ncccn34)cc2)C(=O)O1
MIC [3]: 16 µg/mL (≈ 37.6 µM) | MIC [1]: > 16 µg/mL | MIC [2]: 8 µg/mL (≈ 18.8 µM) | MIC [4]: 16 µg/mL (≈ 37.6 µM) | MIC [5]: 8 µg/mL (≈ 18.8 µM)

CC(C)CC(=O)NC[C@H]1CN(c2ccc(-c3nnc4ncccn34)cc2)C(=O)O1
MIC [3]: > 16 µg/mL | MIC [1]: > 16 µg/mL | MIC [2]: 16 µg/mL (≈ 40.6 µM) | MIC [4]: > 16 µg/mL | MIC [5]: 16 µg/mL (≈ 40.6 µM)

O=C(NC[C@H]1CN(c2ccc(-c3nnc4ncccn34)cc2)C(=O)O1)Oc1ccccc1
MIC [3]: > 16 µg/mL | MIC [1]: > 16 µg/mL | MIC [2]: > 16 µg/mL | MIC [4]: > 16 µg/mL | MIC [5]: > 16 µg/mL

COC(=O)NC[C@H]1CN(c2ccc(-c3nnc4ncccn34)cc2)C(=O)O1
MIC [3]: > 16 µg/mL | MIC [1]: > 16 µg/mL | MIC [2]: 16 µg/mL (≈ 43.4 µM) | MIC [4]: 16 µg/mL (≈ 43.4 µM) | MIC [5]: 16 µg/mL (≈ 43.4 µM)

O=C(NC[C@H]1CN(c2ccc(-c3nnc4ncccn34)cc2)C(=O)O1)C(Cl)Cl
MIC [3]: 8 µg/mL (≈ 19 µM) | MIC [1]: > 16 µg/mL | MIC [2]: 4 µg/mL (≈ 9.5 µM) | MIC [4]: 4 µg/mL (≈ 9.5 µM) | MIC [5]: 8 µg/mL (≈ 19 µM)

CC(C)C(=O)NC[C@H]1CN(c2ccc(-c3nnc4ncccn34)cc2)C(=O)O1
MIC [3]: > 16 µg/mL | MIC [1]: > 16 µg/mL | MIC [2]: > 16 µg/mL | MIC [4]: > 16 µg/mL | MIC [5]: 16 µg/mL (≈ 42.1 µM)

CC(C)(C)NC(=O)NC[C@H]1CN(c2ccc(-c3nnc4ncccn34)cc2)C(=O)O1
MIC [3]: > 16 µg/mL | MIC [1]: > 16 µg/mL | MIC [2]: > 16 µg/mL | MIC [4]: > 16 µg/mL | MIC [5]: > 16 µg/mL

COCCNC(=S)NC[C@H]1CN(c2ccc(-c3nnc4ncccn34)cc2)C(=O)O1
MIC [3]: > 16 µg/mL | MIC [1]: > 16 µg/mL | MIC [2]: 8 µg/mL (≈ 18.7 µM) | MIC [4]: > 16 µg/mL | MIC [5]: 16 µg/mL (≈ 37.4 µM)

O=C(NC[C@H]1CN(c2ccc(-c3nnc4ncccn34)cc2)C(=O)O1)c1ccccc1
MIC [3]: > 16 µg/mL | MIC [1]: > 16 µg/mL | MIC [2]: > 16 µg/mL | MIC [4]: > 16 µg/mL | MIC [5]: > 16 µg/mL

CCC(=O)NC[C@H]1CN(c2ccc(-c3nnc4ncccn34)cc2)C(=O)O1
MIC [3]: 16 µg/mL (≈ 43.7 µM) | MIC [1]: > 16 µg/mL | MIC [2]: 16 µg/mL (≈ 43.7 µM) | MIC [4]: 16 µg/mL (≈ 43.7 µM) | MIC [5]: 16 µg/mL (≈ 43.7 µM)

CCCCC(=O)NC[C@H]1CN(c2ccc(-c3nnc4ncccn34)cc2)C(=O)O1
MIC [3]: > 16 µg/mL | MIC [1]: > 16 µg/mL | MIC [2]: 16 µg/mL (≈ 40.6 µM) | MIC [4]: > 16 µg/mL | MIC [5]: 16 µg/mL (≈ 40.6 µM)

CCC(=S)NC[C@H]1CN(c2ccc(-c3nnc4ncccn34)cc2)C(=O)O1
MIC [3]: 4 µg/mL (≈ 10.5 µM) | MIC [1]: > 16 µg/mL | MIC [2]: 2 µg/mL (≈ 5.23 µM) | MIC [4]: 4 µg/mL (≈ 10.5 µM) | MIC [5]: 2 µg/mL (≈ 5.23 µM)
